High-throughput results from PubChem BioAssay.
MEKK2mut PB1 HTS – MEK5 binding signal on mutant MEKK2 PB1, primary screen, biochemical, multiplex bead flow cytometry, Alexa488-MEK5; Alexa488-MEK5 binding to MEKK2 mutant; percent response, % at 10 µM; 290,000 compounds, 0.35% hits; AID 1530, 2009; in the data active = percent response above about 24%, passing the limit was not always enough
Efflux pump inh – inhibitors of Candida efflux pumps in yeast, primary screen, S. cerevisiae, Nile Red, multiplex; 330,000 compounds, 0.44% hits; AID 485275, 2010; S. cerevisiae Candida pump triplex; inhibition, % at 10 µM;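 active = plate passing quality check with inhibition over a set limit, or well fluorescence over plate mean plus 4 SD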;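 note: Nile Red retained in pooled yeast measured as flow cytometry median fluorescence; higher means more Nile Red kept so more efflux inhibition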
MEKK2wt PB1 HTS – modulators of MEK5 binding to wildtype MEKK2, primary screen, biochemical, multiplex bead flow cytometry, Alexa488-MEK5. Mitogen-activated protein kinase kinase kinase 2 (Homo sapiens), Q9Y2U5. Alexa488-MEK5 binding to MEKK2 WT; actives lie on both sides. binding response (% of control), % at 10 µM. 290,000 compounds, 1.1% hits. AID 1531, 2009; in the data active = binding response below about 67% or above about 130%
ABCG2 block – ABCG2 efflux pump inhibitors, primary screen, multiplex with ABCB1, IgMXP3 cells, flow cytometry; AID 1325, 2008; 190,000 compounds, 0.1% hits; Broad substrate specificity ATP-binding cassette transporter ABCG2 (Homo sapiens), Q9UNQ0; JC-1 efflux; inhibition, % at 6.6 µM;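 active = inhibition above 80%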
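Test system: IgMXP3 (ABCG2) plus far-red-tagged CCRF-Adr (ABCB1) cells / Amount: 3 million cells/mL in well / Reagent: JC-1 transporter substrate / Timing: 10 min compound exposure, 25 °C / Signal: flow cytometry, 530 nm JC-1 signal / Read-out: percent efflux inhibition, scaled nicardipine 100% to DMSO 0% / Benchmarks: nicardipine as high control, DMSO as low control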
ABCB1 inh – ABCB1 efflux pump inhibitors, primary screen, cell-based, multiplex, flow cytometry, ABCG2 counter-screen; AID 1326, 2008; CCRF-Adr cells, JC-1 efflux; 190,000 compounds, 0.067% hits; inhibition, % at 6.6 µM; ATP-dependent translocase ABCB1 (Homo sapiens), P08183; in the data active = inhibition above about 40%;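 note: higher value means more JC-1 retained so stronger ABCB1 efflux block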
Target sequence (P08183 whole entry, looked up): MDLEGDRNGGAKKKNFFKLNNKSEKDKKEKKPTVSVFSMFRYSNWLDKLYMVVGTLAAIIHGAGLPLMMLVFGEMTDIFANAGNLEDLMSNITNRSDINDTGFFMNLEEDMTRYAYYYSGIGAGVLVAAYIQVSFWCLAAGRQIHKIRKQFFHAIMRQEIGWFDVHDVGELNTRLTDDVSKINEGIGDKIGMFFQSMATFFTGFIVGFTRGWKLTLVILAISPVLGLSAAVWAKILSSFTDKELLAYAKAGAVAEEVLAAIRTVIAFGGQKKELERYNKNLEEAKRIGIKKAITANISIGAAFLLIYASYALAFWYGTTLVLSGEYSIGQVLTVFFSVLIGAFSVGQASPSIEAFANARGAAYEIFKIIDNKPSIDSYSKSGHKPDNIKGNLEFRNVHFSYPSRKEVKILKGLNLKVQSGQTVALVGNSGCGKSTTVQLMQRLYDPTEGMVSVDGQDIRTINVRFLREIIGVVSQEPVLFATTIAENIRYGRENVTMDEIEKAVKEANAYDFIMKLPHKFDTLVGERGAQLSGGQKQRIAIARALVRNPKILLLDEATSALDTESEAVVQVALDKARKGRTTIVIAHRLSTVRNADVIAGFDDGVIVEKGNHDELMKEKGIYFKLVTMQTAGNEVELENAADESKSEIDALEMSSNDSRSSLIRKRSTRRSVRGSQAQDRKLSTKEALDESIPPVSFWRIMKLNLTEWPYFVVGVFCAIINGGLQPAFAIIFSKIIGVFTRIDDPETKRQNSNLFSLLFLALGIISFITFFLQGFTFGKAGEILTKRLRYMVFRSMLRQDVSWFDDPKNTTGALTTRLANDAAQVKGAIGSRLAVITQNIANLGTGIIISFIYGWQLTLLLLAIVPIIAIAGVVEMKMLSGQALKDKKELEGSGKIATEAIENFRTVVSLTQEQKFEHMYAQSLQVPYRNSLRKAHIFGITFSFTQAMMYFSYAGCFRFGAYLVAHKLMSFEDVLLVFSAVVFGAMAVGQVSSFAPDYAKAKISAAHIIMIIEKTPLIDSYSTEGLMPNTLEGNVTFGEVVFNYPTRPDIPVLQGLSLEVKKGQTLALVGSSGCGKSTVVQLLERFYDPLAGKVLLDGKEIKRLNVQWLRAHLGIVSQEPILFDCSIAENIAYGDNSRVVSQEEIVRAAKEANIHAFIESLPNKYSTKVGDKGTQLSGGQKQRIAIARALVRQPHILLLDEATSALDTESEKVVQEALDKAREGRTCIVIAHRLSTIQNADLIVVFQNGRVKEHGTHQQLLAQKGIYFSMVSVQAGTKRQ
MEKK3 PB1 HTS – modulators of MEKK3-MEK5 PB1 binding, primary screen, biochemical, wildtype MEKK3, multiplex bead flow cytometry, Alexa488-MEK5. Mitogen-activated protein kinase kinase kinase 3 (Homo sapiens), Q99759. bead-based flow cytometry, Alexa488-MEK5 binding to MEKK3; actives lie on both sides; 0 = blocked by unlabeled MEK5, 100 = vehicle. binding response (% of control), % at 10 µM. 290,000 compounds, 1.4% hits. AID 1529, 2009;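 active = binding response more than 3 SD above or below the average of its plate-row segment, actives on both sides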;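 note: Alexa488 bead fluorescence after subtracting the streptavidin-only scavenger bead signal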
MEKK2wt confirm – modulators of MEK5 binding to wildtype MEKK2, confirmation, biochemical, single concentration, multiplex bead flow cytometry | shares compounds with MEKK3 PB1 HTS | Alexa488-MEK5 binding to MEKK2 WT; actives lie on both sides | binding response (% of control), % at 10 µM | 5,900 compounds, 2.4% hits | AID 1892, 2009; in the data active = binding response below about 16% or above about 210%; inactive = in between
MEKK2mut confirm – mutant MEKK2 PB1-MEK5 binding signal retest – biochemical, single concentration, multiplex bead flow cytometry, confirmation; shares compounds with MEKK3 PB1 HTS; Alexa488-MEK5 binding to MEKK2 mutant; percent response, % at 10 µM; 5,900 compounds, 2% hits; AID 1893, 2009; in the data active = percent response mostly above about 71%, no sharp cut-off; inactive = mostly below about 38%;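 note: higher means compound restores mutant binding toward wildtype level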
MEKK3-MEK5 inh – MEKK3 wild-type PB1 binding to MEK5, inhibitors, confirmation, biochemical, bead multiplex flow cytometry, single concentration, wildtype | AID 1894, 2009 | binding response (% of control), % at 10 µM | 5,900 compounds, 1.8% hits | shares compounds with MEKK3 PB1 HTS | Alexa488-MEK5 binding to MEKK3; hits give low values;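 active = binding response below 72% of control, or above a set upper limit, though filed actives all read lower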;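 note: lower values mean stronger disruption of MEK5 binding to MEKK3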
Numbers stand for hits; . = inactive; / = not tested or not shown; [ ] = another dose, or the depositor's remark. In the library only some 2.5% were active in any assay of this set; here they are far more common.

SMILES | MEKK2mut PB1 HTS | Efflux pump inh | MEKK2wt PB1 HTS | ABCG2 block | ABCB1 inh | MEKK3 PB1 HTS | MEKK2wt confirm | MEKK2mut confirm | MEKK3-MEK5 inh
N#CC(C#N)=Cc1cc2ccccc2nc1N1CCOCC1 | . | . | . | . | . | 135.0 | . | . | .
COc1ccc(OC)c(NC(=O)c2cccc(NC(=O)c3ccccc3C(=O)O)c2)c1 | . | . | . | / | / | . | / | / | /
C#CCOCCOCCOCCNc1nc(N2CCN(C(=O)[C@H](CCCCN)n3cc([C@@H](N)C(C)CC)nn3)CC2)nc(N2CCN(C(=O)[C@H](CCCCN)n3cc([C@@H](N)CC(C)C)nn3)CC2)n1 (some centres undefined) | 60 | . | 180 | . | . | . | . | . | .
COc1cc(/C=C(\C#N)c2nc(-c3cc4ccccc4oc3=O)cs2)ccc1O | . | . | . | . | . | . | / | / | /
NC(=O)c1cc[n+](CC(=O)NC(=O)Nc2ccccc2)cc1 | / | . | / | / | / | / | / | / | /
COc1ccc(C2=NN(C(=O)CSc3nc4ccccc4s3)C(c3ccc(OC)cc3)C2)cc1 (centres undefined) | . | . | . | . | . | 148 | . | . | .
COC(=O)c1cc(Br)ccc1OC(=O)c1cccnc1 | . | . | 0.0[inhibitor] | . | . | 0.0[inhibitor] | . | . | .
CCOC(=O)/C(C#N)=C/c1cc2ccccc2nc1N1CCCCC1 | . | . | . | . | . | . | / | / | /
O=C(NC1CCN(Cc2ccccc2)CC1)c1ccccc1OCc1ccccc1 | . | . | . | / | / | . | / | / | /
CCOC(=O)c1sc(NC(=O)c2ccc(Cl)s2)cc1C | . | . | . | . | . | . | / | / | /
O=C(NC1CCCC1)c1ccccc1OCc1ccccc1 | . | . | . | . | . | 63.0[inhibitor] | . | . | .
Cc1sc2ncnc(Sc3nnnn3-c3ccccc3)c2c1C | . | . | . | . | . | 78[inhibitor] | . | . | .
O=C(COc1c(F)c(F)cc(F)c1F)NC(=O)NC1CCCC1 | . | . | . | . | . | 56.0[inhibitor] | . | . | .
O=C(NC1(C(F)(F)F)NC(=O)N(c2ccc(F)cc2)C1=O)c1cccs1 (centres undefined) | . | . | . | . | . | 158 | . | . | .
CN(C[C@H](CC1CCCCC1)N(C[C@H](Cc1ccccc1)N(CCc1ccccc1)N=O)N=O)N=O | . | . | . | . | . | . | / | / | /
COc1cccc2sc3cc(C#CC4(O)CCCCC4)ccc3c(=O)c12 | / | . | / | / | / | / | / | / | /
CCN(CC)CCOC(=O)c1ccc(NC(=O)CCCN2C(=O)S/C(=C/c3ccc(OC)cc3)C2=S)cc1 | 44 | . | 192 | / | / | . | . | . | .
COc1ccccc1-c1nc(C#N)c(N2CCN(c3cccc(Cl)c3)CC2)o1 | . | . | . | . | . | . | / | / | /
COc1ccc(OC)c2c1C(=O)c1ccccc1C2=O | . | . | . | . | . | . | / | / | /
COc1ccc(NC(=O)Nc2nc3c(s2)CCCC3)cc1 | . | . | . | . | . | 136.0 | . | . | .
Cc1ccc(C)n1-c1ccc(C(=O)NCc2ccncc2)cc1 | . | . | . | . | . | 50.0[inhibitor] | . | . | .
CCOc1ccc(N(C(C)C(=O)N2CCOCC2)S(C)(=O)=O)cc1 (centres undefined) | . | . | . | / | / | . | / | / | /
COC(=O)CCC(=O)OC1(C)C(=O)C2=CN(C3CCCC3)C(c3ccc(OC)cc3)=CC2=C(Br)C1=O (centres undefined) | . | . | -8.0[inhibitor] | / | / | 47[inhibitor] | . | . | .
CCN1CCN(CCNC(=O)c2ccc(/C=C3/Sc4ccccc4N(Cc4cccc(Cl)c4)C3=O)cc2)CC1 | 120 | . | 280 | . | . | . | 234 | 100 | .
O=C(CN1CCOCC1)NNc1c2ccccc2nc2ccccc12 | . | . | 37.0[inhibitor] | / | / | 40.0[inhibitor] | . | . | .
SMILES | MEKK2mut PB1 HTS | Efflux pump inh | MEKK2wt PB1 HTS | ABCG2 block | ABCB1 inh | MEKK3 PB1 HTS | MEKK2wt confirm | MEKK2mut confirm | MEKK3-MEK5 inh
CCOc1ccc(C(=O)SC2=NCCS2)cc1 | . | . | . | / | / | . | / | / | /
Cc1nc2ccc(S(=O)(=O)NCC(=O)Nc3cccc(F)c3)cc2s1 | . | . | . | . | . | . | / | / | /
CCOc1ccc(CCNC(=O)C2CCC(=O)N2CCc2ccccc2)cc1OCC (centres undefined) | . | . | -1.0[inhibitor] | . | . | 2.0[inhibitor] | . | . | .
Cc1cc(C(=O)COC(=O)CNS(=O)(=O)c2ccc3ccccc3c2)c(C)n1-c1ccccc1 | . | . | . | . | . | 164 | . | . | .
Cc1cnn(C(=O)c2cc(-c3ccccn3)nc3ccc(Cl)cc23)c1 | . | . | . | . | . | . | / | / | /
Cn1c(N)c(C(=O)COC(=O)COc2ccc(Cl)cc2Cl)c(=O)n(C)c1=O | / | . | / | / | / | / | / | / | /
Cc1cc(S(=O)(=O)N2CCCOC2CNC(=O)C(=O)NCc2cccs2)ccc1F (centres undefined) | . | . | . | / | / | . | / | / | /
